What was measured:
[1] = system: Rattus norvegicus; test: Effect on DOPA accumulation in rat striatum after intraperitoneal administration of compound (10 mg/kg) and GBL, was determined and expressed as percent reversal of the increase in DOPA; type: functional
Outline: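 Male Long-Evans rats given compound 10 mg/kg ip 60 min before sacrifice. GBL 750 mg/kg ip (omitted in controls) and NSD 1015 100 mg/kg ip given 30 min before sacrifice. Striatal DOPA measured by HPLC with electrochemical detection. Result is percent reversal of the GBL-induced DOPA rise, ± SEM.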

[2] = system: Mus musculus; test: Inhibition of locomotor activity in mice was determined after intraperitoneal administration of compound; type: functional; conditions: ip
Outline: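 Mice dosed ip, then tested immediately for 1 h in darkened cylindrical photobeam chambers. Inhibition expressed relative to vehicle-treated mice. ED50 with 95% confidence range from three to six doses, 6–18 animals per dose.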

[3] = molecular target: T1, D(2) dopamine receptor (Homo sapiens, UniProt P14416); test: Binding affinity towards human Dopamine receptor D2L evaluated using [3H]spiperone
Outline: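 Human D2L expressed in CHO-K1 membranes. Labelled with 0.6 nM [3H]spiperone in triplicate in Tris HCl pH 7.4 buffer with 1 mM EDTA and 6 mM MgCl2, 60 min at 25 °C. 1 μM haloperidol defines specific binding. Bound ligand filtered and counted. Ki ± SEM from four to six concentrations by nonlinear regression.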

[4] = molecular target: D(3) dopamine receptor (Homo sapiens, UniProt P35462); test: Binding affinity towards human Dopamine receptor D3 evaluated using [3H]spiperone
[5] = molecular target: T1, D(2) dopamine receptor; test: Binding affinity towards human Dopamine receptor D2L evaluated using [3H]N-0437
Outline: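 CHO-K1 membranes expressing human D2L incubated in triplicate with 1 nM [3H]N-0437 in 25 mM Tris HCl pH 7.4 with 1 mM EDTA and 6 mM MgCl2, 25 °C for 60 min. Nonspecific binding set with 1 μM haloperidol. Filtration, scintillation counting. Ki by nonlinear regression from four to six concentrations, ± SEM.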

[6] = molecular target: T2, D(4) dopamine receptor (Homo sapiens, UniProt P21917); test: Binding affinity towards human Dopamine receptor D4.2 evaluated using [3H]spiperone
T2 sequence (P21917 whole entry): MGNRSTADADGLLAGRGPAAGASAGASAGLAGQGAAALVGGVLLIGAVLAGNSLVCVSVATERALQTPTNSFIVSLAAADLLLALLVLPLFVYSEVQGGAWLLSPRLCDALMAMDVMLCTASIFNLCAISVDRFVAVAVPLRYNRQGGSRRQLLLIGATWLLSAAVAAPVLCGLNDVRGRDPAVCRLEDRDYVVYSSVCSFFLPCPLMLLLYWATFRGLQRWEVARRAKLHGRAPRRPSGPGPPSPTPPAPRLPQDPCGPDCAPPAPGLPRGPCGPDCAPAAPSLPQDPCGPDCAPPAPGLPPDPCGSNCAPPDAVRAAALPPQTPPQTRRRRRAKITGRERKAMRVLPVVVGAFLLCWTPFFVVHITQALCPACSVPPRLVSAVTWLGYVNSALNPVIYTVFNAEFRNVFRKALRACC
Outline: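 CHO-K1 membranes bearing human D4.2 run in triplicate with 0.2 nM [3H]spiperone in Tris HCl pH 7.4 buffer with 1.5 mM CaCl2 and 5 mM KCl, 25 °C, 60 min. Specific binding is the fraction blocked by 1 μM haloperidol. Filtration, then scintillation counting. Ki ± SEM by nonlinear regression over four to six concentrations; IC50 given where inhibition at 10 μM is below 50%.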

[7] = system: Monkey; test: Inhibition of conditioned avoidance in squirrel monkeys was determined after peroral administration of compound; type: functional; conditions: in Saimiri, po
Outline: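 Squirrel monkeys dosed orally, conditioned avoidance monitored for 6 h. Inhibition taken as percent of control avoidance responding over the 4 h peak-effect period. ED50 with 95% confidence range from three doses, eight monkeys per dose.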

[8] = system: Rattus norvegicus; test: Effect on DOPA accumulation in rat striatum after intraperitoneal administration of compound (3 mg/kg) and GBL, was determined and expressed as percent reversal of the increase in DOPA; type: functional
[9] = molecular target: T1, D(2) dopamine receptor; test: Intrinsic activity relative to Quinpirole for human Dopamine receptor D2L was determined
Outline: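 CHO-10001 cells transfected with human DA D2L receptor; activation read as stimulation of [3H]thymidine uptake (mitogenesis). Intrinsic activity = maximal response of compound relative to maximal response of full DA agonist quinpirole, ± SEM.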

[10] = system: Rattus norvegicus; test: Effect on […] in rats after intraperitoneal administration of compound (10 mg/kg) and GBL, was determined and expressed as percent reversal of the increase in DOPA; type: functional

T1 sequence (P14416 whole entry): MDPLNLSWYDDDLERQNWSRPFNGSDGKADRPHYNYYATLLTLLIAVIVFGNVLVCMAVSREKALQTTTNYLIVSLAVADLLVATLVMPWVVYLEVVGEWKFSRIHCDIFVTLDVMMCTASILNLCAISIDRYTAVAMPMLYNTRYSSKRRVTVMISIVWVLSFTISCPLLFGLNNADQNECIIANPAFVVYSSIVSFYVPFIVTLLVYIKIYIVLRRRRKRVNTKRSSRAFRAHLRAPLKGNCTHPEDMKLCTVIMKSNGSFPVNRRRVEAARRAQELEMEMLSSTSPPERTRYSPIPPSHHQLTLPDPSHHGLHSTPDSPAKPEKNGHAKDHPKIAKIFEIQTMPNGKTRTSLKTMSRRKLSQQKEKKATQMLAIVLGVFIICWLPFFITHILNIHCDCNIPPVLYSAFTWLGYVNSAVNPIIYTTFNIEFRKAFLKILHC
Chain of D(3) dopamine receptor (P35462 whole entry): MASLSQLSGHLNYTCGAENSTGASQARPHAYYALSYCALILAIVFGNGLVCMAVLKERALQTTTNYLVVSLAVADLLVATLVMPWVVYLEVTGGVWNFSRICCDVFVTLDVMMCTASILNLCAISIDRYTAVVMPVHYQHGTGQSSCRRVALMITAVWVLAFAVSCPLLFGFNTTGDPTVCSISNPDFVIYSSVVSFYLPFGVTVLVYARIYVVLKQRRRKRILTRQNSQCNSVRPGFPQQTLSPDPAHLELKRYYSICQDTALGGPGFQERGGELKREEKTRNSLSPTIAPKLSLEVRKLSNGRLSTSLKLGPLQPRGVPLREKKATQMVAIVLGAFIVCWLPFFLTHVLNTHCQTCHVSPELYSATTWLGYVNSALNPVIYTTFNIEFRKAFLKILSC

| Structure (SMILES) | Activity [1] | ED50 [2] | Ki [3] | Ki [4] | Ki [5] | Ki [6] | ED50 [7] | Activity [8] | Activity [9] | Activity [10] |
| --- | --- | --- | --- | --- | --- | --- | --- | --- | --- | --- |
| Oc1ccc(C2=CCC[C@@H](CN3CC=C(c4ccccc4)CC3)C2)cc1 | -27 | 0.3 mg/kg | 3.5 nM | 0.52 nM | 0.2 nM | 61.4 nM | 1.34 mg/kg | -44 | 0.62 | -100 |
| Oc1ccc(C2=CCN(C[C@@H]3CCC=C(c4ccc(O)cc4)C3)CC2)cc1 | -8 | 6.1 mg/kg | 10.3 nM | 3.4 nM | 2.2 nM | 68 nM | > 2.5 mg/kg |  | 0.29 | -10 |
| Oc1ccc(C2=CCN(C[C@@H]3CCC=C(c4ccccc4)C3)CC2)cc1 | 0 | > 30 mg/kg | 94 nM | 56.7 nM | 5.7 nM | > 10000 nM | > 2.5 mg/kg |  | 0.37 | 33 |
| C1=C(c2ccccc2)CCN(C[C@@H]2CCC=C(c3ccccc3)C2)C1 [CI-1007] | -66 | 0.7 mg/kg |  |  | 8.4 nM |  | 0.63 mg/kg |  | 0.66 | -99 |
